According to ChEMBL document CHEMBL1152560, “Substituted 2-arylbenzothiazoles as kinase inhibitors: hit-to-lead optimization” (Bioorg Med Chem, 2009):

Key:
[1] = test system: T1, Receptor-type tyrosine-protein kinase FLT3 (Homo sapiens), P36888 [D835Y]; test: Residual activity of FLT3 D835Y mutant at 1 uM by microplate scintillation counting
T1 sequence (whole entry): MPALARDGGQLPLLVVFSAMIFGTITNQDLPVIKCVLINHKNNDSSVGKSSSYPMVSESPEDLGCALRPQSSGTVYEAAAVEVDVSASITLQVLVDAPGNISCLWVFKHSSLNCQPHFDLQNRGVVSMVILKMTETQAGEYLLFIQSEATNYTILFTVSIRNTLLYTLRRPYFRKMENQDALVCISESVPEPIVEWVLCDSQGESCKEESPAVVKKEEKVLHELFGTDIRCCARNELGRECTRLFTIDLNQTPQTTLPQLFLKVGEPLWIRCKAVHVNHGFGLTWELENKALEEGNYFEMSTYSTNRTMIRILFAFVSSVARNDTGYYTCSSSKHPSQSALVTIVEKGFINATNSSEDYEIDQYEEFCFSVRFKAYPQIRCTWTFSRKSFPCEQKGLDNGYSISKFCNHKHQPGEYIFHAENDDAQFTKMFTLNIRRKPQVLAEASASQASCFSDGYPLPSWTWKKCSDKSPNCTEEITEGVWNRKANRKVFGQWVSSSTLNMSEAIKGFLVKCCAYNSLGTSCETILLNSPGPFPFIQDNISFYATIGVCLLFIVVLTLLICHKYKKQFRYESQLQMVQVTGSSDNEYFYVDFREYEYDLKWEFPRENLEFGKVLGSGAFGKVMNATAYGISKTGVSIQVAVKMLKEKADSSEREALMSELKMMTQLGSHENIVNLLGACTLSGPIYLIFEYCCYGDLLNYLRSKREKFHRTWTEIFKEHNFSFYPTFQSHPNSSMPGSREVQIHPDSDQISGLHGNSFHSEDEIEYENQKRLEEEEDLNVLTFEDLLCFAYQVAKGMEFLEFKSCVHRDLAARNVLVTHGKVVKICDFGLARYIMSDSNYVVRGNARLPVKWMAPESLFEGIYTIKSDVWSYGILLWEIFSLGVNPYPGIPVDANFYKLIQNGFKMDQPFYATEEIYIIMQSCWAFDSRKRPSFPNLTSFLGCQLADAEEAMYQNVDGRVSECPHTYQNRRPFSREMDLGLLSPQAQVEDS

[2] = biological target: Platelet-derived growth factor receptor beta (Homo sapiens, UniProt P09619); test: Inhibition of PDGFRbeta in human HCT116 cells by cellular phosphorylation assay; type: cell-based, HCT-116
Platelet-derived growth factor receptor beta, sequence (P09619 whole entry): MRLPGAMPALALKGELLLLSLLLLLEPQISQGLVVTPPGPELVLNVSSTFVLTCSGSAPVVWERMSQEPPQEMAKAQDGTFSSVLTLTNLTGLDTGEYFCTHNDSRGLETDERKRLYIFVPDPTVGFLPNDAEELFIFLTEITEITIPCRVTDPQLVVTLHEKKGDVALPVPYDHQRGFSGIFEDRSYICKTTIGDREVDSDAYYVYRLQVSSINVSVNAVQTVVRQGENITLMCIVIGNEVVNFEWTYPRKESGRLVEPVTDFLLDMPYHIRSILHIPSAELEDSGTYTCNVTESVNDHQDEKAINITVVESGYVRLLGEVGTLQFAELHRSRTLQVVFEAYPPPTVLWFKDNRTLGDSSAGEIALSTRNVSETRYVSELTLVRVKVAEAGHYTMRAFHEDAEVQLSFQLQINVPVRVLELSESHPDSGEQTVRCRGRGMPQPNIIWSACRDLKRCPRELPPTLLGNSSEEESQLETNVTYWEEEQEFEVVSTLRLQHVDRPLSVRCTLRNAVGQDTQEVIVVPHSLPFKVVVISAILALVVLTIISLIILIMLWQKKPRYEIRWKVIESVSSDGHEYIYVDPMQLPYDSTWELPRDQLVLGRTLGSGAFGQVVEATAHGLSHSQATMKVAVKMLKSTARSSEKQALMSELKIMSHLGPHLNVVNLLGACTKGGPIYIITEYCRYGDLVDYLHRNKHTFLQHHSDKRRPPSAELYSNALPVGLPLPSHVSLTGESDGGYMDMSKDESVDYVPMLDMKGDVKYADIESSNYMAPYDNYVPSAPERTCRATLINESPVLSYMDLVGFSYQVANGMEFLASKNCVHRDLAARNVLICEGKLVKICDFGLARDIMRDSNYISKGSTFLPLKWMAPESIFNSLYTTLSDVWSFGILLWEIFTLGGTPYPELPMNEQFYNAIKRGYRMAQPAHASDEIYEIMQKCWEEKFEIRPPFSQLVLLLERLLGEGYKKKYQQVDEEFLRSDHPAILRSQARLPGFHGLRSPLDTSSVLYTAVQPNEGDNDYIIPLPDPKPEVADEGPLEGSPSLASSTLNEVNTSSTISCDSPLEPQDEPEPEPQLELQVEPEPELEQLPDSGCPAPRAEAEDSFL
Method in brief: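 Cells expressing PDGFRβ were treated with compound, then stimulated to give maximal autophosphorylation in controls. Cells were lysed, and receptor phosphorylation was quantified by sandwich ELISA with a receptor-specific capture antibody and an anti-phosphotyrosine antibody. EC50 from a sigmoidal curve relative to the stimulated high control. Nine concentrations, 1 nM–10 μM in half-log steps, each in duplicate.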

[3] = biological target: Protein kinase C alpha type (Homo sapiens) (UniProt P17252); test: Residual activity of PKCalpha at 0.1 uM by microplate scintillation counting
[4] = biological target: Epidermal growth factor receptor (Homo sapiens, UniProt P00533); test: Inhibition of EGFR in human HCT116 cells by cellular phosphorylation assay
Epidermal growth factor receptor, sequence (P00533 whole entry): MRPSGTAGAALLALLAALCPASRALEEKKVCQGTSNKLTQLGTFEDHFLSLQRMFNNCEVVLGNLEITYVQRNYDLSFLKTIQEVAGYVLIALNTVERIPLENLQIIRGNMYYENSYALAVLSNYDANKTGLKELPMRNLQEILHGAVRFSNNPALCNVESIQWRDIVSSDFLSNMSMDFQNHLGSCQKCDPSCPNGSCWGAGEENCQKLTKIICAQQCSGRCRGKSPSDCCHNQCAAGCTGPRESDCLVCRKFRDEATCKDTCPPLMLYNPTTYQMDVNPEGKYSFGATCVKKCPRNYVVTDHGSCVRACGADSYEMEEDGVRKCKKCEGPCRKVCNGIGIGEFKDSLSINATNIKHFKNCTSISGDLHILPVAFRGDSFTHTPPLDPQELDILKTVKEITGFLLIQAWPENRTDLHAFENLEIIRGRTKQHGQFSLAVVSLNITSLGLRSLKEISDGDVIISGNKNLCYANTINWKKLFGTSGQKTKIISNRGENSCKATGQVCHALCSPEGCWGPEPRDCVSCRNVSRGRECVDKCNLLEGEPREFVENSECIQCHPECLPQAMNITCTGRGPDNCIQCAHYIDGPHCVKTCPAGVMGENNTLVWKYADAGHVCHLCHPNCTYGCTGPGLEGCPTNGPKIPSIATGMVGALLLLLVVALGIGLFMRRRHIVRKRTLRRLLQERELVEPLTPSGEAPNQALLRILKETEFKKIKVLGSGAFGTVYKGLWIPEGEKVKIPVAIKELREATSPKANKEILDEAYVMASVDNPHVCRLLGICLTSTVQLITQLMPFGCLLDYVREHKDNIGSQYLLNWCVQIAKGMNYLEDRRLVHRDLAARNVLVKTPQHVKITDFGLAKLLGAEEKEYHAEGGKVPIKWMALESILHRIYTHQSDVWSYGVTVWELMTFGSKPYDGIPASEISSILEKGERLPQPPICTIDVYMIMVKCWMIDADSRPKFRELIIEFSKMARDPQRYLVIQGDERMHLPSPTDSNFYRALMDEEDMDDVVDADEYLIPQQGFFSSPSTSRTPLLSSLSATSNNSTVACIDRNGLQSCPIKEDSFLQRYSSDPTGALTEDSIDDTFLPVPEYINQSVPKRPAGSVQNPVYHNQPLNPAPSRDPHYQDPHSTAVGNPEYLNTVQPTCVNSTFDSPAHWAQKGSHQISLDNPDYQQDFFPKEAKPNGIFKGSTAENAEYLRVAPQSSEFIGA

Compound	residual activity [1]	EC50 [2]	residual activity [3]	EC50 [4]
COc1cc2c(Oc3ccc(-c4nc5ccccc5s4)cc3)ncnc2cc1OCCCN1CCN(C)CC1	95%	170 nM	108%	
COc1cc2c(Oc3ccc(-c4nc5ccccc5s4)cc3F)ncnc2cc1OCCCN1CCN(C)CC1	78%		100%	> 10000 nM
COc1cc2c(Oc3ccc(-c4nc5ccccc5s4)cc3)ncnc2cc1OCCCN1CCCC1	90%	2000 nM	137%	
